Measurements reported in ChEMBL document CHEMBL1148367, “Novel azapeptide inhibitors of hepatitis C virus serine protease” (J Med Chem, 2004).
pIC50: −log10 of the molar value. *1 amine or outer side, *2 acyl side, *3 side chain or, on linkers, in order; H or OH if unused. Where a SMILES comes first, the peptide text is derived from it. [ ]: non-standard residue; d: D form. The star is where a group is joined. NH(1S-phenylpropyl) = CC[C@H](N*)c1ccccc1; NH(1R-phenylethyl) = C[C@@H](N*)c1ccccc1; NH(1S-phenylethyl) = C[C@H](N*)c1ccccc1; X8 = O=C(N(CC(F)(F)F)N[*:1])[*:2]; Hyp = O=C(O)[C@@H]1C[C@@H](O)CN1; NHPiperonyl = c1cc2c(cc1CN*)OCO2; X12 = CCCN(N*)C(=O)NN(C)c1ccccc1; X5 = CC(C)CCN(N[*:1])C(=O)[*:2]; azaNva = CCCN(N[*:1])C(=O)[*:2]; AzaAla = CN(N[*:1])C(=O)[*:2]; X10 = CCCN(N*)C(=O)CCc1ccccc1; X3 = C[C@H](N*)c1cccc2ccccc12; X9 = CCCCCN(N[*:1])C(=O)[*:2]; NMe(benzyl) = CN(Cc1ccccc1)*; X6 = CCCN(N*)C(=S)NCc1ccccc1; X7 = CCCN(N*)C(=O)OCc1ccccc1; X1 = c1ccc2c(c1)CC[C@@H]2N*; X4 = C[C@H](N*)c1ccc(Br)cc1; X14 = C[C@H](N*)c1nnn[nH]1; X11 = C[C@H](N*)C1CCCCC1; X13 = c1ccc2c(c1)CCN2*; NHBn = c1ccc(CN*)cc1; X2 = CCCN(N*)C(N)=O; Bn = c1ccc(C*)cc1

target: T1, NS3 (Hepatitis C virus, UniProt A3EZJ3); assay: Inhibitory concentration against Hepatitis C virus NS3 serine protease; set-up: species or system Hepacivirus hominis
Procedure, shortened: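 HCV NS3 serine protease IC50 from the group's in-house protease assay, run as previously described. Each reported value is the mean of at least four determinations.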

T1 sequence (A3EZJ3 whole entry): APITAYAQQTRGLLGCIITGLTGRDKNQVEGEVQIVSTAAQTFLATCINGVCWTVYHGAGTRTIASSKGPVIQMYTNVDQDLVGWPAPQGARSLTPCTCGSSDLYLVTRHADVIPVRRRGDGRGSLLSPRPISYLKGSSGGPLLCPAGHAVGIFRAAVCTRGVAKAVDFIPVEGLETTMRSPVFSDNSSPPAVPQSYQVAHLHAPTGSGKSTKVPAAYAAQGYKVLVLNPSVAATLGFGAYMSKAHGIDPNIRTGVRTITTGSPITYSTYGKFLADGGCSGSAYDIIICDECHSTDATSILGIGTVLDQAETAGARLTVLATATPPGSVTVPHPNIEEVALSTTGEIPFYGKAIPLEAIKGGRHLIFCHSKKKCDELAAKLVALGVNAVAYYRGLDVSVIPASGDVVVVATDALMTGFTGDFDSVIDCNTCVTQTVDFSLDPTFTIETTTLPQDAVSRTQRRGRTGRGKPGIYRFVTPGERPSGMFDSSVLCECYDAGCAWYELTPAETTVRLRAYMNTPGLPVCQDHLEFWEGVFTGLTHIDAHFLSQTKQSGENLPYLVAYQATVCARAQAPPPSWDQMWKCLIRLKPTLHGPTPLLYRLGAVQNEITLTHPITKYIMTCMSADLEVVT

pIC50	Compound
4.37	Ac-DDIVPC-OH

target: T1, NS3; assay: Inhibitory concentration against Hepatitis C virus serine protease; set-up: species or system Hepacivirus hominis

Compound	pIC50
CCC[C@@H](NC(=O)[C@@H]1C[C@@H](OCc2ccccc2)CN1C(=O)[C@@H](NC(=O)[C@@H](NC(=O)[C@@H](CCC(=O)O)NC(=O)[C@H](CC(=O)O)NC(C)=O)[C@@H](C)CC)C(C)C)C(=O)O	4.47
CC[C@H](C)[C@H](NC(=O)[C@@H](CCC(=O)O)NC(=O)[C@H](CC(=O)O)NC(C)=O)C(=O)N[C@H](C(=O)N1C[C@H](OCc2ccccc2)C[C@H]1C(=O)NN(CC(C)C)C(=O)N[C@@H](C)c1ccccc1)C(C)C	5.62
CCC(CC)N(NC(=O)[C@@H]1C[C@@H](OCc2ccccc2)CN1C(=O)[C@@H](NC(=O)[C@@H](NC(=O)[C@@H](CCC(=O)O)NC(=O)[C@H](CC(=O)O)NC(C)=O)[C@@H](C)CC)C(C)C)C(=O)N[C@@H](C)c1ccccc1	5.39
CCCCN(NC(=O)[C@@H]1C[C@@H](OCc2ccccc2)CN1C(=O)[C@@H](NC(=O)[C@@H](NC(=O)[C@@H](CCC(=O)O)NC(=O)[C@H](CC(=O)O)NC(C)=O)[C@@H](C)CC)C(C)C)C(=O)N[C@@H](C)c1ccccc1	7.00
CC[C@H](C)[C@H](NC(=O)[C@@H](CCC(=O)O)NC(=O)[C@H](CC(=O)O)NC(C)=O)C(=O)N[C@H](C(=O)N1C[C@H](OCc2ccccc2)C[C@H]1C(=O)NN(CC)C(=O)N[C@@H](C)c1ccccc1)C(C)C	7.07
CCC[C@H](NC(=O)[C@@H]1C[C@@H](OCc2ccccc2)CN1C(=O)[C@@H](NC(=O)[C@@H](NC(=O)[C@@H](CCC(=O)O)NC(=O)[C@H](CC(=O)O)NC(C)=O)[C@@H](C)CC)C(C)C)C(N)=O	4.59
CCC[C@H](NC(=O)[C@@H]1C[C@@H](OCc2ccccc2)CN1C(=O)[C@@H](NC(=O)[C@@H](NC(=O)[C@@H](CCC(=O)O)NC(=O)[C@H](CC(=O)O)NC(C)=O)[C@@H](C)CC)C(C)C)C(=O)O	6.22
CCCN(NC(=O)[C@@H]1C[C@@H](OCc2ccccc2)CN1C(=O)[C@@H](NC(=O)[C@@H](NC(=O)[C@@H](CCC(=O)O)NC(=O)[C@H](CC(=O)O)NC(C)=O)[C@@H](C)CC)C(C)C)C(N)=O (Ac-D[dE]IV[Hyp](Bn)-X2)	4.76
CCCN(NC(=O)[C@@H]1C[C@@H](OCc2ccccc2)CN1C(=O)[C@@H](NC(=O)[C@@H](NC(=O)[C@@H](CCC(=O)O)NC(=O)[C@H](CC(=O)O)NC(C)=O)[C@@H](C)CC)C(C)C)C(=S)NCc1ccccc1 (Ac-D[dE]IV[Hyp](Bn)-X6)	5.38
CCCN(NC(=O)[C@@H]1C[C@@H](OCc2ccccc2)CN1C(=O)[C@@H](NC(=O)[C@@H](NC(=O)[C@@H](CCC(=O)O)NC(=O)[C@H](CC(=O)O)NC(C)=O)[C@@H](C)CC)C(C)C)C(=O)OCc1ccccc1 (Ac-D[dE]IV[Hyp](Bn)-X7)	6.10
CCCN(NC(=O)[C@@H]1C[C@@H](OCc2ccccc2)CN1C(=O)[C@@H](NC(=O)[C@@H](NC(=O)[C@@H](CCC(=O)O)NC(=O)[C@H](CC(=O)O)NC(C)=O)[C@@H](C)CC)C(C)C)C(=O)CCc1ccccc1 (Ac-D[dE]IV[Hyp](Bn)-X10)	6.15
CCCN(NC(=O)[C@@H]1C[C@@H](OCc2ccccc2)CN1C(=O)[C@@H](NC(=O)[C@@H](NC(=O)[C@@H](CCC(=O)O)NC(=O)[C@H](CC(=O)O)NC(C)=O)[C@@H](C)CC)C(C)C)C(=O)NN(C)c1ccccc1 (Ac-D[dE]IV[Hyp](Bn)-X12)	6.32
CC[C@H](C)[C@H](NC(=O)[C@@H](CCC(=O)O)NC(=O)[C@H](CC(=O)O)NC(C)=O)C(=O)N[C@H](C(=O)N1C[C@H](OCc2ccccc2)C[C@H]1C(=O)NN(C)C(=O)N[C@@H](C)c1ccccc1)C(C)C (Ac-D[dE]IV[Hyp](Bn)[AzaAla]-{NH(1S-phenylethyl)})	6.37
CC[C@H](C)[C@H](NC(=O)[C@@H](CCC(=O)O)NC(=O)[C@H](CC(=O)O)NC(C)=O)C(=O)N[C@H](C(=O)N1C[C@H](OCc2ccccc2)C[C@H]1C(=O)NN(CCC(C)C)C(=O)N[C@@H](C)c1ccccc1)C(C)C (Ac-D[dE]IV[Hyp](Bn)[X5]-{NH(1S-phenylethyl)})	5.24
CC[C@H](C)[C@H](NC(=O)[C@@H](CCC(=O)O)NC(=O)[C@H](CC(=O)O)NC(C)=O)C(=O)N[C@H](C(=O)N1C[C@H](OCc2ccccc2)C[C@H]1C(=O)NN(CC(F)(F)F)C(=O)N[C@@H](C)c1ccccc1)C(C)C (Ac-D[dE]IV[Hyp](Bn)[X8]-{NH(1S-phenylethyl)})	6.47
CCCCCN(NC(=O)[C@@H]1C[C@@H](OCc2ccccc2)CN1C(=O)[C@@H](NC(=O)[C@@H](NC(=O)[C@@H](CCC(=O)O)NC(=O)[C@H](CC(=O)O)NC(C)=O)[C@@H](C)CC)C(C)C)C(=O)N[C@@H](C)c1ccccc1 (Ac-D[dE]IV[Hyp](Bn)[X9]-{NH(1S-phenylethyl)})	6.31
CCCN(NC(=O)[C@@H]1C[C@@H](OCc2ccccc2)CN1C(=O)[C@@H](NC(=O)[C@@H](NC(=O)[C@@H](CCC(=O)O)NC(=O)[C@H](CC(=O)O)NC(C)=O)[C@@H](C)CC)C(C)C)C(=O)NCc1ccccc1 (Ac-D[dE]IV[Hyp](Bn)[azaNva]-NHBn)	6.23
CCCN(NC(=O)[C@@H]1C[C@@H](OCc2ccccc2)CN1C(=O)[C@@H](NC(=O)[C@@H](NC(=O)[C@@H](CCC(=O)O)NC(=O)[C@H](CC(=O)O)NC(C)=O)[C@@H](C)CC)C(C)C)C(=O)NCc1ccc2c(c1)OCO2 (Ac-D[dE]IV[Hyp](Bn)[azaNva]-NHPiperonyl)	6.30
CCCN(NC(=O)[C@@H]1C[C@@H](OCc2ccccc2)CN1C(=O)[C@@H](NC(=O)[C@@H](NC(=O)[C@@H](CCC(=O)O)NC(=O)[C@H](CC(=O)O)NC(C)=O)[C@@H](C)CC)C(C)C)C(=O)N[C@H]1CCc2ccccc21 (Ac-D[dE]IV[Hyp](Bn)[azaNva]-X1)	7.00
CCCN(NC(=O)[C@@H]1C[C@@H](OCc2ccccc2)CN1C(=O)[C@@H](NC(=O)[C@@H](NC(=O)[C@@H](CCC(=O)O)NC(=O)[C@H](CC(=O)O)NC(C)=O)[C@@H](C)CC)C(C)C)C(=O)N[C@@H](C)c1cccc2ccccc12 (Ac-D[dE]IV[Hyp](Bn)[azaNva]-X3)	6.31
CCCN(NC(=O)[C@@H]1C[C@@H](OCc2ccccc2)CN1C(=O)[C@@H](NC(=O)[C@@H](NC(=O)[C@@H](CCC(=O)O)NC(=O)[C@H](CC(=O)O)NC(C)=O)[C@@H](C)CC)C(C)C)C(=O)N[C@@H](C)c1ccc(Br)cc1 (Ac-D[dE]IV[Hyp](Bn)[azaNva]-X4)	7.14
CCCN(NC(=O)[C@@H]1C[C@@H](OCc2ccccc2)CN1C(=O)[C@@H](NC(=O)[C@@H](NC(=O)[C@@H](CCC(=O)O)NC(=O)[C@H](CC(=O)O)NC(C)=O)[C@@H](C)CC)C(C)C)C(=O)N[C@@H](C)C1CCCCC1 (Ac-D[dE]IV[Hyp](Bn)[azaNva]-X11)	6.38
CCCN(NC(=O)[C@@H]1C[C@@H](OCc2ccccc2)CN1C(=O)[C@@H](NC(=O)[C@@H](NC(=O)[C@@H](CCC(=O)O)NC(=O)[C@H](CC(=O)O)NC(C)=O)[C@@H](C)CC)C(C)C)C(=O)N1CCc2ccccc21 (Ac-D[dE]IV[Hyp](Bn)[azaNva]-X13)	5.36
CCCN(NC(=O)[C@@H]1C[C@@H](OCc2ccccc2)CN1C(=O)[C@@H](NC(=O)[C@@H](NC(=O)[C@@H](CCC(=O)O)NC(=O)[C@H](CC(=O)O)NC(C)=O)[C@@H](C)CC)C(C)C)C(=O)N[C@@H](C)c1nnn[nH]1 (Ac-D[dE]IV[Hyp](Bn)[azaNva]-X14)	6.07
CCCN(NC(=O)[C@@H]1C[C@@H](OCc2ccccc2)CN1C(=O)[C@@H](NC(=O)[C@@H](NC(=O)[C@@H](CCC(=O)O)NC(=O)[C@H](CC(=O)O)NC(C)=O)[C@@H](C)CC)C(C)C)C(=O)N[C@H](C)c1ccccc1 (Ac-D[dE]IV[Hyp](Bn)[azaNva]-{NH(1R-phenylethyl)})	5.37
CCCN(NC(=O)[C@@H]1C[C@@H](OCc2ccccc2)CN1C(=O)[C@@H](NC(=O)[C@@H](NC(=O)[C@@H](CCC(=O)O)NC(=O)[C@H](CC(=O)O)NC(C)=O)[C@@H](C)CC)C(C)C)C(=O)N[C@@H](CC)c1ccccc1 (Ac-D[dE]IV[Hyp](Bn)[azaNva]-{NH(1S-phenylpropyl)})	6.36
CCCN(NC(=O)[C@@H]1C[C@@H](OCc2ccccc2)CN1C(=O)[C@@H](NC(=O)[C@@H](NC(=O)[C@@H](CCC(=O)O)NC(=O)[C@H](CC(=O)O)NC(C)=O)[C@@H](C)CC)C(C)C)C(=O)N(C)Cc1ccccc1 (Ac-D[dE]IV[Hyp](Bn)[azaNva]-{NMe(benzyl)})	5.08
